Reference: ChEMBL document CHEMBL1629548, “In vitro activities of tigecycline against clinical isolates of Aeromonas, Vibrio, and Salmonella species in Taiwan” (2008)
≈ marks a conversion by molar mass, not a printed value.

Columns and labels:
Vibrio cholerae [1] = experiment: Antimicrobial activity against Vibrio cholerae non-O1 assessed as percent tetracyclin-resistant isolate at 0.12 to 16 ug/ml by broth microdilution method; assay type: functional
Vibrio cholerae [2] = experiment: Antimicrobial activity against Vibrio cholerae non-O1 by broth microdilution method; assay type: functional
Procedure, shortened: (§1)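 Tigecycline MICs for clinical isolates (Taiwan) were determined by broth microdilution over 0.03 to 128 μg/ml. A control strain was included, and its MICs had to fall within the recommended range. Susceptible, intermediate and resistant categories were assigned from the MICs using US FDA and EUCAST breakpoints.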

Aeromonas hydrophila [3] = experiment: Antimicrobial activity against Aeromonas hydrophila assessed as percent tetracyclin-resistant isolate at 0.25 to >16 ug/ml by broth microdilution method; assay type: functional
Procedure, shortened: (§2)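 Tetracycline MICs for clinical isolates were determined by broth microdilution over 0.03 to 128 μg/ml. The reported value is the rate of isolates not susceptible to tetracycline for each species or serogroup.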

Aeromonas caviae [4] = experiment: Antimicrobial activity against Aeromonas caviae assessed as percent tetracyclin-resistant isolate at 0.25 to >16 ug/ml by broth microdilution method; assay type: functional; procedure, shortened: as §2
Aeromonas sobria [5] = experiment: Antimicrobial activity against Aeromonas sobria assessed as percent tetracyclin-resistant isolate at 0.25 to >16 ug/ml by broth microdilution method; assay type: functional; procedure, shortened: as §2
Aeromonas hydrophila [6] = experiment: Antimicrobial activity against Aeromonas hydrophila by broth microdilution method; assay type: functional
Procedure, shortened: (§3)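 Clinical isolates from Taiwan; tigecycline and tetracycline MICs by broth microdilution per CLSI guidelines, tested over 0.03 μg/ml to 128 μg/ml; a control strain was included.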

Aeromonas caviae [7] = experiment: Antimicrobial activity against Aeromonas caviae by broth microdilution method; assay type: functional; procedure, shortened: as §3
Aeromonas sobria [8] = experiment: Antimicrobial activity against Aeromonas sobria by broth microdilution method; assay type: functional; procedure, shortened: as §3
[9] = Antimicrobial activity against Salmonella serotype Choleraesuis assessed as percent tetracyclin-resistant isolate at 1 to >128 ug/ml by broth microdilution method; assay type: functional, Salmonella enterica subsp. enterica serovar Choleraesuis; procedure, shortened: as §2
Salmonella typhimurium [10] = experiment: Antimicrobial activity against Salmonella serotype Typhimurium assessed as percent tetracyclin-resistant isolate at 1 to >128 ug/ml by broth microdilution method; assay type: functional, Salmonella enterica subsp. enterica serovar Typhimurium; procedure, shortened: as §2
Salmonella [11] = experiment: Antimicrobial activity against Salmonella serogroup O7 assessed as percent tetracyclin-resistant isolate at 1 to >128 ug/ml by broth microdilution method; assay type: functional; procedure, shortened: as §2
Salmonella [12] = experiment: Antimicrobial activity against Salmonella serogroup O8 assessed as percent tetracyclin-resistant isolate at 1 to >128 ug/ml by broth microdilution method; assay type: functional; procedure, shortened: as §2
Salmonella [13] = experiment: Antimicrobial activity against Salmonella serogroup O9 assessed as percent tetracyclin-resistant isolate at 1 to >128 ug/ml by broth microdilution method; assay type: functional; procedure, shortened: as §2
[14] = Antimicrobial activity against Salmonella serotype Choleraesuis by broth microdilution method; assay type: functional, Salmonella enterica subsp. enterica serovar Choleraesuis; settings: Salmonella enterica; procedure, shortened: as §1
Salmonella typhimurium [15] = experiment: Antimicrobial activity against Salmonella serotype Typhimurium by broth microdilution method; assay type: functional, Salmonella enterica subsp. enterica serovar Typhimurium; settings: Salmonella enterica; procedure, shortened: as §3
Salmonella [16] = experiment: Antimicrobial activity against Salmonella serogroup O7 by broth microdilution method; assay type: functional; procedure, shortened: as §3
Salmonella [17] = experiment: Antimicrobial activity against Salmonella serogroup O8 by broth microdilution method; assay type: functional; procedure, shortened: as §3
Salmonella [18] = experiment: Antimicrobial activity against Salmonella serogroup O9 by broth microdilution method; assay type: functional; procedure, shortened: as §3
Aeromonas sp. [19] = experiment: Antimicrobial activity against tetracycline-susceptible Aeromonas sp. isolate by broth microdilution method; assay type: functional; procedure, shortened: as §3
Aeromonas sp. [20] = experiment: Antimicrobial activity against tetracycline-nonsusceptible Aeromonas sp. isolate by broth microdilution method; assay type: functional; procedure, shortened: as §3
Vibrio [21] = experiment: Antimicrobial activity against tetracycline-susceptible Vibrio sp. Isolate by broth microdilution method; assay type: functional; procedure, shortened: as §3
Vibrio [22] = experiment: Antimicrobial activity against tetracycline-nonsusceptible Vibrio sp. Isolate by broth microdilution method; assay type: functional; procedure, shortened: as §3
Salmonella [23] = experiment: Antimicrobial activity against tetracycline-susceptible Salmonella sp. Isolate by broth microdilution method; assay type: functional; procedure, shortened: as §3
Salmonella [24] = experiment: Antimicrobial activity against tetracycline-nonsusceptible Salmonella sp. Isolate by broth microdilution method; assay type: functional; procedure, shortened: as §3
Aeromonas caviae [25] = experiment: Antimicrobial activity against tigecycline-intermediate Aeromonas caviae isolate by broth microdilution method; assay type: functional; procedure, shortened: as §3

Q: Which Activity (Vibrio cholerae [1]) does the source give for `CN(C)[C@@H]1C(O)=C(C(N)=O)C(=O)[C@@]2(O)C(O)=C3C(=O)c4c(O)cccc4[C@@](C)(O)[C@H]3C[C@@H]12` [TETRACYCLINE] here?
A: Its Activity is 8%.

Q: And the MIC90 (Vibrio cholerae [2])?
A: The MIC90 was 1 µg/mL (≈ 2.25 µM).

Q: And the Activity (Aeromonas hydrophila [3])?
A: Its Activity is 36%.

Q: What about the Activity (Aeromonas caviae [4]) of the same compound?
A: Its Activity is 37%.

Q: And the Activity (Aeromonas sobria [5])?
A: The Activity was 57%.

Q: And the MIC90 (Aeromonas hydrophila [6])?
A: Its MIC90 is 16 µg/mL (≈ 36 µM).

Q: And the MIC90 (Aeromonas caviae [7])?
A: The MIC90 was 16 µg/mL (≈ 36 µM).

Q: What about the MIC90 (Aeromonas sobria [8]) of the same compound?
A: The MIC90 was 16 µg/mL (≈ 36 µM).

Q: What about the Activity [9] of the same compound?
A: The Activity was 84%.

Q: What about the Activity (Salmonella typhimurium [10]) of the same compound?
A: Its Activity is 65%.

Q: What about the Activity (Salmonella [11]) of the same compound?
A: Its Activity is 38%.

Q: And the Activity (Salmonella [12])?
A: Its Activity is 71%.

Q: What about the Activity (Salmonella [13]) of the same compound?
A: Its Activity is 16%.

Q: What about the MIC90 [14] of the same compound?
A: Its MIC90 is > 128 µg/mL.

Q: What about the MIC90 (Salmonella typhimurium [15]) of the same compound?
A: Its MIC90 is > 128 µg/mL.

Q: What about the MIC90 (Salmonella [16]) of the same compound?
A: The MIC90 was > 128 µg/mL.

Q: And the MIC90 (Salmonella [17])?
A: The MIC90 was > 128 µg/mL.

Q: What about the MIC90 (Salmonella [18]) of the same compound?
A: The MIC90 was > 128 µg/mL.

Q: And the MIC (Aeromonas sp. [19])?
A: Its MIC is ≤ 4 µg/mL.

Q: And the MIC (Aeromonas sp. [20])?
A: The MIC was ≥ 8 µg/mL.

Q: What about the MIC (Vibrio [21]) of the same compound?
A: The MIC was ≤ 4 µg/mL.

Q: And the MIC (Vibrio [22])?
A: Its MIC is ≥ 8 µg/mL.

Q: And the MIC (Salmonella [23])?
A: Its MIC is ≤ 4 µg/mL.

Q: And the MIC (Salmonella [24])?
A: The MIC was ≥ 8 µg/mL.

Q: What about the MIC (Aeromonas caviae [25]) of the same compound?
A: Its MIC is > 128 µg/mL.
